Laboratory results taken from PubChem BioAssay AID651931 (Vanderbilt Specialized Chemistry Center, 2012).
Calls of active or inactive are those of the source. No rule for the calls is given here.

Target: Muscarinic acetylcholine receptor M3 (Rattus norvegicus) (UniProt P08483)
Assay: M3 receptor potentiation by M5-directed compounds, selectivity assay for M5 PAM discovery project, CHO cells, rat M3, calcium flux (AID 651931)
Method in brief: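 material = Fluo-4-loaded stable M3 CHO-K1 cells | also added = acetylcholine, EC20 | compound = 0.3% final DMSO | signal = Fluo-4 calcium flux | medium = HBSS, pH 7.4, plus 2.5 mM probenecid and 20 mM HEPES | read-out basis = % of maximal ACh response | incubation = dye load 45-60 min, 1.5 min compound, 50 s ACh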

Muscarinic acetylcholine receptor M3 (Rattus norvegicus), sequence (P08483 whole entry, looked up): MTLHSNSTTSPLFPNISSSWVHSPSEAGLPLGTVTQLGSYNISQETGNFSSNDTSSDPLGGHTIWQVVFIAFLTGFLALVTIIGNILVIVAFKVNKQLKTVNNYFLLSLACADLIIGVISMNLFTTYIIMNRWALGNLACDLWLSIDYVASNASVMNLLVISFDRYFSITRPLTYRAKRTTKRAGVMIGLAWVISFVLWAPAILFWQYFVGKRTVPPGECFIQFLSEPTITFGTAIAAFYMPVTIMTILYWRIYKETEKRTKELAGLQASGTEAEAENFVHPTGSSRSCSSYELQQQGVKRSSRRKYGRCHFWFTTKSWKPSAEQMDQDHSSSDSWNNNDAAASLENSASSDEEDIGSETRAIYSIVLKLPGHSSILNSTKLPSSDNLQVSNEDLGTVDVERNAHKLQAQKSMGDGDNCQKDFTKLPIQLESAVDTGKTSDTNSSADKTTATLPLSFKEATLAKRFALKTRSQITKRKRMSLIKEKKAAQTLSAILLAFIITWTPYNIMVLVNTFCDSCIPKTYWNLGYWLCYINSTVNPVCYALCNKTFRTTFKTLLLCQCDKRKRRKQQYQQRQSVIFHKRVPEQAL

Q: Which outcome does the source give for `O=C1C(=O)N(CCOc2ccccc2)c2ccc(OC(F)(F)F)cc21` here?
A: inactive
